Test results as given in ChEMBL document CHEMBL4813998, “Structural simplification of evodiamine: Discovery of novel tetrahydro-β-carboline derivatives as potent antitumor agents” (Bioorg Med Chem Lett, 2021).

Experiments:
[1] = tested on: HCT-116; assay: Induction of cell cycle arrest in human HCT-116 cells assessed as accumulation at G1 phase at 0.03 uM after 48 hrs by propidium iodide staining based flow cytometric analysis (reference value: 34.38%); type: functional
[2] = Antiproliferative activity against human HCT116 cells assessed as growth inhibition by CCK8 assay; type: functional, cell-based, Epithelial cell; details: epithelial cell
[3] = tested on: HCT-116; assay: Induction of cell cycle arrest in human HCT-116 cells assessed as accumulation at S phase at 0.15 uM after 24 hrs by propidium iodide staining based flow cytometric analysis (reference value: 39.06%); type: functional
[4] = tested on: HCT-116; assay: Induction of cell cycle arrest in human HCT-116 cells assessed as accumulation at G2/M phase at 0.75 uM after 24 hrs by propidium iodide staining based flow cytometric analysis (reference value: 27.78%); type: functional
[5] = tested on: HCT-116; assay: Induction of cell cycle arrest in human HCT-116 cells assessed as accumulation at G1 phase at 0.75 uM after 48 hrs by propidium iodide staining based flow cytometric analysis (reference value: 34.38%); type: functional
[6] = tested on: HCT-116; assay: Induction of apoptosis in human HCT116 cells at 1.5 uM after 48 hrs by annexin V-FITC/propidium iodide staining based flow cytometry (RVB = 6.77%); type: functional
Procedure, shortened: (§1)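 HCT116 cells were treated at 0.03, 0.15, 0.75 or 1.5 μM for 48 h. They were then stained with Annexin V/PI and analysed by flow cytometry, and apoptotic cells were reported as a percentage. An untreated control was run alongside.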

[7] = tested on: HCT-116; assay: Induction of cell cycle arrest in human HCT-116 cells assessed as accumulation at G2/M phase at 0.03 uM after 24 hrs by propidium iodide staining based flow cytometric analysis (reference value: 27.78%); type: functional
[8] = Antiproliferative activity against human MDA-MB-231 cells assessed as growth inhibition by CCK8 assay; type: functional, cell-based, Epithelial cell; details: epithelial cell
[9] = tested on: HCT-116; assay: Induction of apoptosis in human HCT116 cells at 0.15 uM after 48 hrs by annexin V-FITC/propidium iodide staining based flow cytometry (RVB = 6.77%); type: functional; procedure, shortened: as §1
[10] = tested on: HCT-116; assay: Induction of cell cycle arrest in human HCT-116 cells assessed as accumulation at G2/M phase at 0.15 uM after 48 hrs by propidium iodide staining based flow cytometric analysis (reference value: 25.01%); type: functional
[11] = tested on: HCT-116; assay: Induction of cell cycle arrest in human HCT-116 cells assessed as accumulation at S phase at 0.15 uM after 48 hrs by propidium iodide staining based flow cytometric analysis (reference value: 40.6%); type: functional
[12] = tested on: HCT-116; assay: Induction of cell cycle arrest in human HCT-116 cells assessed as accumulation at S phase at 0.75 uM after 24 hrs by propidium iodide staining based flow cytometric analysis (reference value: 39.06%); type: functional
[13] = tested on: HCT-116; assay: Induction of cell cycle arrest in human HCT-116 cells assessed as accumulation at S phase at 0.03 uM after 48 hrs by propidium iodide staining based flow cytometric analysis (reference value: 40.6%); type: functional
[14] = tested on: HCT-116; assay: Induction of apoptosis in human HCT116 cells at 0.75 uM after 48 hrs by annexin V-FITC/propidium iodide staining based flow cytometry (RVB = 6.77%); type: functional; procedure, shortened: as §1
[15] = tested on: HCT-116; assay: Induction of cell cycle arrest in human HCT-116 cells assessed as accumulation at G1 phase at 0.03 uM after 24 hrs by propidium iodide staining based flow cytometric analysis (reference value: 33.16%); type: functional
[16] = tested on: HCT-116; assay: Induction of cell cycle arrest in human HCT-116 cells assessed as accumulation at G2/M phase at 0.03 uM after 48 hrs by propidium iodide staining based flow cytometric analysis (reference value: 25.01%); type: functional
[17] = Antiproliferative activity against human A549 cells assessed as growth inhibition by CCK8 assay; type: functional, cell-based, Epithelial cell; details: epithelial cell
[18] = tested on: HCT-116; assay: Induction of apoptosis in human HCT116 cells at 0.03 uM after 48 hrs by annexin V-FITC/propidium iodide staining based flow cytometry (RVB = 6.77%); type: functional; procedure, shortened: as §1
[19] = tested on: HCT-116; assay: Induction of cell cycle arrest in human HCT-116 cells assessed as accumulation at S phase at 0.03 uM after 24 hrs by propidium iodide staining based flow cytometric analysis (reference value: 39.06%); type: functional
[20] = tested on: HCT-116; assay: Induction of cell cycle arrest in human HCT-116 cells assessed as accumulation at G2/M phase at 0.15 uM after 24 hrs by propidium iodide staining based flow cytometric analysis (reference value: 27.78%); type: functional
[21] = tested on: HCT-116; assay: Induction of cell cycle arrest in human HCT-116 cells assessed as accumulation at G1 phase at 0.15 uM after 48 hrs by propidium iodide staining based flow cytometric analysis (reference value: 34.38%); type: functional
[22] = tested on: HCT-116; assay: Induction of cell cycle arrest in human HCT-116 cells assessed as accumulation at G1 phase at 0.75 uM after 24 hrs by propidium iodide staining based flow cytometric analysis (reference value: 33.16%); type: functional
[23] = tested on: HCT-116; assay: Induction of cell cycle arrest in human HCT-116 cells assessed as accumulation at G1 phase at 0.15 uM after 24 hrs by propidium iodide staining based flow cytometric analysis (reference value: 33.16%); type: functional
[24] = tested on: HCT-116; assay: Induction of cell cycle arrest in human HCT-116 cells assessed as accumulation at S phase at 0.75 uM after 48 hrs by propidium iodide staining based flow cytometric analysis (reference value: 40.6%); type: functional
[25] = tested on: HCT-116; assay: Induction of cell cycle arrest in human HCT-116 cells assessed as accumulation at G2/M phase at 0.75 uM after 48 hrs by propidium iodide staining based flow cytometric analysis (reference value: 25.01%); type: functional

COc1ccc2[nH]c3c(c2c1)CCN(C(=O)CCc1ccccc1)C3c1ccc(Cl)c(Cl)c1 (stereo in doubt; 45)
Activity [1]: 11.27% | IC50 [2]: 160 nM | Activity [3]: 19.86% | Activity [4]: 88.37% | Activity [5]: 2.06% | Activity [6]: 30.98% | Activity [7]: 32.12% | IC50 [8]: 160 nM | Activity [9]: 13.46% | Activity [10]: 93.03% | Activity [11]: 4.78% | Activity [12]: 10.43% | Activity [13]: 20.81% | Activity [14]: 25.43% | Activity [15]: 32.45% | Activity [16]: 67.92% | IC50 [17]: 760 nM | Activity [18]: 10.11% | Activity [19]: 35.43% | Activity [20]: 78.12% | Activity [21]: 2.19% | Activity [22]: 1.2% | Activity [23]: 2.02% | Activity [24]: 4.79% | Activity [25]: 93.15%
